Assay [1] concerns Mus musculus. The assay can be described thus: Tested for physostigmine lethality at a dose of 50 mg/kg after oral administration in mice. It is filed as functional. An outline of the steps:
(§1)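 Groups of 10 CFW mice (19-26 g) given test compound in distilled water or 0.5% carboxymethylcellulose 1 h (0.5 h for hyoscine) before physostigmine 1 mg/kg ip. Tremor or death scored at 10, 20 and 60 min after physostigmine (dead at 10 min = 4, dead later = 3, marked tremor = 2, slight tremor = 1, no effect = 0). Value is percent reduction in group score versus control group.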

The target of assay [2] is Muscarinic acetylcholine receptor. Briefly: Displacement of [3H]QNB from Muscarinic acetylcholine receptor of rat brain membrane. Background: Loss of bound radioactivity is the signal in a displacement assay; it reports binding, not function.
Assay [3] relates to Mus musculus. The assay can be described thus: Tested for physostigmine lethality at a dose of 5 mg/kg after oral administration in mice. It is filed as functional. An outline of the steps:
as §1

Assay [4] deals with Mus musculus. Briefly: Tested for physostigmine lethality at a dose of 10 mg/kg after oral administration in mice. It is filed as functional. An outline of the steps:
as §1

For assay [5], the system named is Mus musculus. Briefly: Tested for physostigmine lethality at a dose of 2.5 mg/kg after oral administration in mice. The format is functional. An outline of the steps: as §1
Assay [6] deals with Mus musculus. Briefly: Tested for physostigmine lethality at a dose of 8 mg/kg after oral administration in mice. It is filed as functional. An outline of the steps:
as §1

Assay [7] has as its system Mus musculus. The assay can be described thus: Tested for physostigmine lethality at a dose of 12 mg/kg after oral administration in mice. The format is functional. An outline of the steps:
as §1

In assay [8] the test system is Mus musculus. Briefly: Tested for physostigmine lethality at a dose of 25 mg/kg after oral administration in mice. The format is functional. An outline of the steps:
as §1

The subject of assay [9] is Mus musculus. The assay can be described thus: Tested for physostigmine lethality at a dose of 20 mg/kg after oral administration in mice. It is filed as functional. An outline of the steps:
as §1

Assay [10] deals with Mus musculus. The assay can be described thus: Tested for physostigmine lethality at a dose of 15 mg/kg after oral administration in mice. The format is functional. The gist of the method: as §1

The structures appear in SMILES notation.

Take `Cc1sc2c(c1C(C)C)C(N1CCN(C)CC1)=Nc1cc(F)ccc1N2`: the Protection in assay [1] is 35%. Further, the IC50 (commonly the concentration at which inhibition is half-maximal) in assay [2] came to 0.064 µM.

Consider `Cc1csc2c1C(N1CCN(C)CC1)=Nc1cc(F)ccc1N2`, for which the Protection in assay [3] is recorded as 65%; in assay [4] it was 67%; in assay [5], 5%. The compound also had an IC50 in assay [2] of 0.101 µM.

Consider `CCc1cc2c(s1)Nc1ccc(F)cc1N=C2N1CCN(C)CC1`, for which the figures for the Protection in assay [6], in assay [4] and in [7] were 18%, 33% and 75%, respectively. The same compound gave an IC50 in assay [2] of 0.116 µM.

With `CN1CCN(C2=Nc3cc(F)ccc3Nc3sc4c(c32)CCCC4)CC1`, the Protection in assay [3] is 46%; in assay [4], 46%; in assay [8] it was 71%. The IC50 in assay [2] turned out to be 0.034 µM.

As for `CCc1c(C)sc2c1C(N1CCN(C)CC1)=Nc1cc(F)ccc1N2`, the figures for the Protection in assay [9], in assay [3] and in assay [4] were 53%, 60% and 75%, respectively. Besides, the IC50 in assay [2] came out at 0.026 µM.

In the case of `Cc1sc2c(c1C)C(N1CCN(C)CC1)=Nc1cc(F)ccc1N2`, the Protection is 33% in [3], 74% in [4] and 5% in assay [5]. The same compound had an IC50 in assay [2] of 0.009 µM.

The compound `CCc1cc2c(s1)Nc1ccc(F)cc1N=C2N1CC(C)N(C)C(C)C1` (configuration not stated) gave a Protection in assay [1] of 24%. Moreover, the IC50 in assay [2] was determined as 0.258 µM.

`CCc1cc2c(s1)Nc1ccc(F)cc1N=C2N1CCN(C)C(C)C1` (configuration not stated): the values for the Protection in [9] and in [4] were 42% and 17%, respectively. Further, the IC50 in assay [2] was found to be 0.097 µM.

As to `CC(C)c1csc2c1C(N1CCN(C)CC1)=Nc1cc(F)ccc1N2`, the Protection in [1] is on record as 35%. In [2], this compound returned an IC50 of 0.026 µM.

`CN1CCN(C2=Nc3cc(F)ccc3Nc3sccc32)CC1`: the IC50 in assay [2] came out at 0.574 µM.

In the case of `CCc1cc2c(s1)Nc1ccc(F)cc1N=C2N1CC(C)N(C)CC1C` (configuration not stated), the IC50 in assay [2] came out at 0.247 µM.

For `CN1CCN(C2=Nc3cc(Cl)ccc3Nc3ccccc32)CC1` [CLOZAPINE], in [10], the Protection is on record as 53%.

Consider `Cc1cc2c(s1)Nc1ccc(F)cc1N=C2N1CCN(C)CC1` [FLUMEZAPINE], for which the Protection turned out to be 64% in assay [3], 75% in [4] and 50% in [5]. For the same compound, in [2], the IC50 worked out at 0.074 µM.

In assay [3], `O=C(CCCN1CCC(O)(c2ccc(Cl)cc2)CC1)c1ccc(F)cc1` [HALOPERIDOL] yielded a Protection of 0%.

The values are drawn from ChEMBL document CHEMBL1122173, “Effects of conformationally restricted 4-piperazinyl-10H-thienobenzodiazepine neuroleptics on central dopaminergic and cholinergic systems” (J Med Chem, 1982).
